Screens from PubChem.
RGS4 pot: potentiators or activators of RGS4; HEK293 M3R/inducible RGS4, carbachol calcium flux Fluo4; active compounds read low; B-score at 10 µM; actives 0.92% (n = 310,000);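 active means B-score of the integrated calcium signal more than 4 SD below the library mean, with starting fluorescence not abnormally high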;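 further: negative B-score means reduced calcium response which marks RGS4 activation or potentiation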
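test system = M3R-expressing HEK293 line, RGS4 induced by doxycycline | probe or stimulus = carbachol at ECmax as muscarinic agonist stimulus | timing = dye loading 30 min 37 °C, buffer rest 30 min RT | signal = calcium dye Fluo4 fluorescence | evaluation = B score from integrated fluorescence ratio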
RGS4 inh: inhibitors of human RGS4. P49798. HEK293 M3R/RGS4 inducible, Fluo-4 calcium flux; active compounds read high; triggered by carbachol at its EC20. B-score at 10 µM. actives 0.45% (n = 310,000). AID 463165;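 active means B-score, a plate-corrected calcium signal, over three deviations above library mean, with baseline fluorescence within five deviations of library mean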;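 further: RGS4 expression induced by doxycycline in cells with stable M3 receptor; B-score is computed from the integrated fluorescence ratio over baseline after carbachol; higher B-score means a larger calcium signal and so more RGS4 inhibition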
Target sequence (P49798 whole entry, looked up): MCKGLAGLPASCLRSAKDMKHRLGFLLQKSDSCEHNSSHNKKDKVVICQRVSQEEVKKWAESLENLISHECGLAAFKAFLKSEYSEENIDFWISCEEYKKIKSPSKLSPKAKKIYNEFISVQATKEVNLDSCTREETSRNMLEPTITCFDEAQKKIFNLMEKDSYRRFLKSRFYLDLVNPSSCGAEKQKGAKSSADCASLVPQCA
MrgX1 allo act: human MrgX1 positive allosteric modulation, primary screen. MrgX1-HEK293, Fluo-4 calcium flux, FDSS; active compounds read high. B-score at 10 µM. actives 0.63% (n = 310,000);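 active means plate-corrected calcium response at least 3 library SD above typical, normal starting fluorescence, not activating the receptor alone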;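 further: compound read alongside a low EC10 to EC30 dose of BAM8-22 agonist; peak minus trough fluorescence over baseline measured at the second addition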
Target sequence (Q96LB2 whole entry, looked up): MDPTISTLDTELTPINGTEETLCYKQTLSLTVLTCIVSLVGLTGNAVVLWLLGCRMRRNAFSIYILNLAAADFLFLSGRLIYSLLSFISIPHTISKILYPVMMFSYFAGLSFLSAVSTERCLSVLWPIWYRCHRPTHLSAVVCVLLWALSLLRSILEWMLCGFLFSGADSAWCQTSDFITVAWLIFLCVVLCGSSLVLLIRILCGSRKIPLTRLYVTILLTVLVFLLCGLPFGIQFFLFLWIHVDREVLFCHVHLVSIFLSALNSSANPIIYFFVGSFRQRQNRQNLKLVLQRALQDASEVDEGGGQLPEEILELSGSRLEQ
MrgX1 agonist: agonists of human MrgX1 receptor. Q96LB2. MrgX1-HEK293 cells, Fluo-4 calcium fluorescence, agonist mode; active compounds read high. B-score at 10 µM. actives 0.44% (n = 310,000). AID 588627;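 active means calcium response B-score plate-corrected fluorescence ratio at least 3 library SD, with starting fluorescence B-score inside 5 SD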
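Assay system: MrgX1-expressing HEK293 cells / Amount: fifteen thousand cells per well / Doses: test compound in the initial addition of three / Timing: cells plated overnight, dye loaded 0.5 h 37 °C, 0.5 h room temperature / Technique: kinetic calcium dye fluorescence, Fluo-4 NW / Control set: positive and negative controls per plate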
MrgX1 antag: antagonists of human MrgX1 receptor. Q96LB2. MRGX1-HEK293 calcium flux, Fluo-4, BAM8-22 antagonism; active compounds read low. B-score at 10 µM. actives 1.3% (n = 310,000);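 active means calcium-response B-score plate-corrected more than 3 library SD below zero, starting fluorescence within 5 deviations, no agonist response on first addition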;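 further: peak minus trough fluorescence over baseline after final BAM8-22 challenge near maximal dose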
MrgX1 ag reconf: confirmation of human MrgX1 receptor agonists; shares compounds with MrgX1 agonist; MrgX1-HEK293, Fluo-4 calcium fluorescence, FDSS; activation, % at 10 µM; actives 78% (n = 600); AID 602412;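 active means calcium signal rise, corrected for plate position, at least 3 library SD high, with starting brightness within 5 such deviations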
MrgX1 PAM conf: reconfirmed allosteric activator of human MrgX1 receptor. activation (ratio percentage), % at 10 µM. actives 13% (n = 1,200). MrgX1-HEK293, Fluo-4 calcium fluorescence, FDSS. shares compounds with MrgX1 allo act. AID 602413;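 active means ratio at least 3 SD above the weak peptide control, stable starting fluorescence, no direct agonism earlier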;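 further: compound followed by low BAM8-22 agonist challenge near EC20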
MrgX1 antag conf: reconfirmed antagonist of human MrgX1 receptor signaling. shares compounds with MrgX1 antag. MrgX1-HEK293, BAM8-22 calcium flux, Fluo-4; active compounds read low. remaining BAM8-22 calcium response % of control (active compounds read low), % at 10 µM. actives 19% (n = 2,300);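 active means remaining agonist calcium response no higher than 100% minus 3 SD of agonist-only control wells, with starting fluorescence near control levels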;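 further: agonist BAM8-22 given at a near maximal EC90 to ECmax level; peak minus minimum fluorescence divided by baseline after agonist addition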
HEK293 Ca flux: counter-screen for MrgX1 antagonists: effect in parental HEK293 cells; shares compounds with MrgX1 antag; Fluo-4 calcium fluorescence, FDSS; fluorescence ratio F(max-min)/F0 at 10 µM; actives 2% (n = 4,000);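 active means duplicate-averaged calcium fluorescence ratio at least three times the standard deviation of buffer wells, a nonspecific response in parental cells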
HEK293 Ca counter: MrgX1 allosteric activator counter-screen hit in parental HEK293 cells | shares compounds with MrgX1 antag | parental HEK293 calcium flux, Fluo-4 fluorescence ratio; active compounds read high | fluorescence ratio F(max-min)/F0 at 10 µM | actives 0.4% (n = 4,000);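 active means calcium fluorescence ratio, averaged over duplicates, at least 3 SD of the buffer-well ratio, meaning a nonspecific response in receptor-free cells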;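 further: untransfected parental HEK293 lacking MrgX1 used as counterscreen for MrgX1 allosteric activators; fluorescence change taken during the second addition on a kinetic imager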
HEK293 Ca cntr2: counter-screen for MrgX1 activators: effect in parental HEK293 cells. fluorescence ratio F(max-min)/F0 at 10 µM. Fluo-4 calcium fluorescence (FDSS); active compounds read high. AID 624115. actives 8.7% (n = 4,000). shares compounds with MrgX1 antag;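 active means calcium fluorescence ratio at least three times the spread of buffer wells, meaning a non-specific response in parental cells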
* marks the source's active call; other numbers are inactive results; i = inactive; . = no result given; ! = not confirmed by another sample. Rows were chosen to be rich in hits. Some 3.5% of all compounds tested hit in one or more screens of this group.

SMILES | RGS4 pot | RGS4 inh | MrgX1 allo act | MrgX1 agonist | MrgX1 antag | MrgX1 antag conf | HEK293 Ca flux | HEK293 Ca counter | HEK293 Ca cntr2 | others
COc1cccc(C(=O)C2CCCN(C3CCOCC3)C2)c1 (stereo unspecified) | i | i | i | i | i | . | . | . | .
CCc1cc(=O)[nH]c(SCCCF)n1 | i | i | i | i | i | . | . | . | .
CC(=O)OCC[N+](C)(C)C | -7.5*! | i | i | 134* | i | . | i | i | 108* | MrgX1 ag reconf=558%*
CCn1cc(CN2CCCC(C(=O)c3sccc3C)C2)cn1 (stereo unspecified) | i | i | i | i | i | . | . | . | .
O=C(c1ccc(F)c([N+](=O)[O-])c1)N1CC2CC(C1)c1cccc(=O)n1C2 (stereo unspecified) | i | i | i | i | i | . | . | . | .
CCCCCn1c(=O)c(C(=O)NC(C)c2ccccc2)c(O)c2ccccc21 (stereo unspecified) | i | i | i | i | -4.8* | i | i | i | i
COc1cc(/C=C/c2nc3ccccc3c(=O)n2-c2ccccc2O)ccc1O | i | i | i | i | -9.3* | i | i | i | 47*
C1CCC2S[C@H]3CCCCC3NC2C1 (stereo partly specified) | i | i | i | i | i | . | . | . | .
O=C1OC(c2ccc(Br)cc2)=N/C1=C\N1CC2CC(C1)c1cccc(=O)n1C2 (stereo unspecified) | i | i | i | i | i | . | . | . | .
CN[C@@H](C)[C@@H](O)c1ccccc1 | i | i | i | i | i | . | . | . | .
CC12CN3C(O)C(C)(C1)CC(C)(C2)C3O (stereo unspecified) | i | i | i | i | i | . | . | . | .
CCCCCn1c(=O)c(C(=O)NCCc2ccccc2)c(O)c2ccccc21 | i | i | 7.6* | i | -8.2* | i | i | i | i | MrgX1 PAM conf=i
CCOC(=O)c1c(/N=C/C2C(=O)NC(=S)NC2=O)sc2c1CCC2 | i | i | i | i | -7.5* | i | i | i | i
CC1(C)CSC(=NCc2ccccc2)N1 | i | i | i | 164* | i | . | i | i | 129* | MrgX1 ag reconf=677%*
COc1nc2ccccc2c(=O)n1-c1ccc(Cl)cc1 | i | i | 12* | i | i | . | i | i | i | MrgX1 PAM conf=i
Cc1ccc(-c2cc(-c3ccccc3)cc(-c3ccccc3)[n+]2-c2ccc(C(=O)O)cc2)cc1 | i | i | i | i | i | . | . | . | .
Cc1cc(C)n(-c2ccc(NN=C(C#N)C#N)cc2)n1 | i | i | i | 88* | i | . | i | i | 56* | MrgX1 ag reconf=215%*
CCOC(=O)C1=C(N)Oc2c(c(=O)oc3ccccc23)C12C(=O)N(C)c1ccccc12 (stereo unspecified) | i | i | 8.5* | i | i | . | i | i | i | MrgX1 PAM conf=16%*
Cc1ccc2c(c1)N(C(=O)CCC(=O)N1CCC3(CC1)OCCO3)CCO2 | i | i | i | i | i | . | . | . | .
CC(=O)N1CN2CN(C1)CN(C(C)=O)C2 | i | i | i | i | i | . | . | . | .
C[CH2][Hg][S]c1ccccc1C(=O)O | . | . | 6.5* | i | i | . | i | i | i | MrgX1 PAM conf=i
CCOC(=O)C1(c2ccccc2)CCN(CCC(C#N)(c2ccccc2)c2ccccc2)CC1 | i | i | i | i | i | . | . | . | .
COc1nc2ccccc2c(=O)n1-c1ccc(C)cc1 | i | i | 18* | i | i | . | i | i | i | MrgX1 PAM conf=i
OC(CCNCCc1c[nH]c2ccccc12)C(F)(F)F (stereo unspecified) | i | i | i | i | i | . | . | . | .
COC(=O)C1=C(c2ccccc2)C[C@@H]2CC[C@H]1N2C(=O)NCC1CC1 | i | i | i | i | -4.8* | i | i | i | i
SMILES | RGS4 pot | RGS4 inh | MrgX1 allo act | MrgX1 agonist | MrgX1 antag | MrgX1 antag conf | HEK293 Ca flux | HEK293 Ca counter | HEK293 Ca cntr2 | others
Cn1c(=O)cc(OCCCC(=O)N2CCC3(CC2)OCCO3)c2ccccc21 | i | i | i | i | -9.8* | i | i | i | i
O=C(Nc1nc(-c2ccccc2)c(-c2ccccc2)s1)c1ccc(S(=O)(=O)N(CCCl)CCCl)cc1 | i | i | i | i | i | . | . | . | .
COc1cccc2cc(-c3cc(=O)oc4ccc(OC(=O)N(C)C)cc34)oc12 | i | i | i | i | i | . | . | . | .
Cc1c(C=O)c2ccccc2n1Cc1ccccc1F | i | i | i | i | -11* | i | i | i | i
COc1ccc(N2CCN(C(CNC(=O)Oc3ccccc3)c3cccnc3)CC2)cc1 (stereo unspecified) | i | i | i | i | -6.9* | i | i | i | i
CC1=[N+]([O-])C2(N)CCc3nonc3C2(O)C1 (stereo unspecified) | i | i | i | i | i | . | . | . | .
O=c1c2ccccc2nc(-c2ccccc2Cl)n1-c1cccc(O)c1 | i | i | i | i | i | . | . | . | .
CCOC(=O)C1=C(N)Oc2cc(C)oc(=O)c2C12C(=O)N1c3c(cccc32)C(C)=CC1(C)C (stereo unspecified) | i | i | 9.2* | i | i | . | i | i | 87* | MrgX1 PAM conf=i
CNCCc1ccc(O)c(O)c1 | i | i | i | 43* | i | . | i | i | i | MrgX1 ag reconf=116%*
CN1CCN(C(=O)COc2ccc(S(=O)(=O)NC3CCCCC3)cc2Cl)CC1 | i | i | i | i | i | . | . | . | .
